Source: ChEMBL document CHEMBL4428053, “Application of a Parallel Synthetic Strategy in the Discovery of Biaryl Acyl Sulfonamides as Efficient and Selective NaV1.7 Inhibitors” (J Med Chem, 2016)

Legend:
in vitro [1] = conditions: human, liver microsomes
in vitro [2] = conditions: rat, liver microsomes
[3] = molecular target: T1, Sodium channel protein type 9 subunit alpha (Homo sapiens, UniProt Q15858); assay: Inhibition of human Nav1.7 expressed in HEK293 cells incubated for 3 to 5 mins at -125 mV holding potential by electrophysiology assay; type: cell-based
Target sequence in this assay (Q15858 whole entry): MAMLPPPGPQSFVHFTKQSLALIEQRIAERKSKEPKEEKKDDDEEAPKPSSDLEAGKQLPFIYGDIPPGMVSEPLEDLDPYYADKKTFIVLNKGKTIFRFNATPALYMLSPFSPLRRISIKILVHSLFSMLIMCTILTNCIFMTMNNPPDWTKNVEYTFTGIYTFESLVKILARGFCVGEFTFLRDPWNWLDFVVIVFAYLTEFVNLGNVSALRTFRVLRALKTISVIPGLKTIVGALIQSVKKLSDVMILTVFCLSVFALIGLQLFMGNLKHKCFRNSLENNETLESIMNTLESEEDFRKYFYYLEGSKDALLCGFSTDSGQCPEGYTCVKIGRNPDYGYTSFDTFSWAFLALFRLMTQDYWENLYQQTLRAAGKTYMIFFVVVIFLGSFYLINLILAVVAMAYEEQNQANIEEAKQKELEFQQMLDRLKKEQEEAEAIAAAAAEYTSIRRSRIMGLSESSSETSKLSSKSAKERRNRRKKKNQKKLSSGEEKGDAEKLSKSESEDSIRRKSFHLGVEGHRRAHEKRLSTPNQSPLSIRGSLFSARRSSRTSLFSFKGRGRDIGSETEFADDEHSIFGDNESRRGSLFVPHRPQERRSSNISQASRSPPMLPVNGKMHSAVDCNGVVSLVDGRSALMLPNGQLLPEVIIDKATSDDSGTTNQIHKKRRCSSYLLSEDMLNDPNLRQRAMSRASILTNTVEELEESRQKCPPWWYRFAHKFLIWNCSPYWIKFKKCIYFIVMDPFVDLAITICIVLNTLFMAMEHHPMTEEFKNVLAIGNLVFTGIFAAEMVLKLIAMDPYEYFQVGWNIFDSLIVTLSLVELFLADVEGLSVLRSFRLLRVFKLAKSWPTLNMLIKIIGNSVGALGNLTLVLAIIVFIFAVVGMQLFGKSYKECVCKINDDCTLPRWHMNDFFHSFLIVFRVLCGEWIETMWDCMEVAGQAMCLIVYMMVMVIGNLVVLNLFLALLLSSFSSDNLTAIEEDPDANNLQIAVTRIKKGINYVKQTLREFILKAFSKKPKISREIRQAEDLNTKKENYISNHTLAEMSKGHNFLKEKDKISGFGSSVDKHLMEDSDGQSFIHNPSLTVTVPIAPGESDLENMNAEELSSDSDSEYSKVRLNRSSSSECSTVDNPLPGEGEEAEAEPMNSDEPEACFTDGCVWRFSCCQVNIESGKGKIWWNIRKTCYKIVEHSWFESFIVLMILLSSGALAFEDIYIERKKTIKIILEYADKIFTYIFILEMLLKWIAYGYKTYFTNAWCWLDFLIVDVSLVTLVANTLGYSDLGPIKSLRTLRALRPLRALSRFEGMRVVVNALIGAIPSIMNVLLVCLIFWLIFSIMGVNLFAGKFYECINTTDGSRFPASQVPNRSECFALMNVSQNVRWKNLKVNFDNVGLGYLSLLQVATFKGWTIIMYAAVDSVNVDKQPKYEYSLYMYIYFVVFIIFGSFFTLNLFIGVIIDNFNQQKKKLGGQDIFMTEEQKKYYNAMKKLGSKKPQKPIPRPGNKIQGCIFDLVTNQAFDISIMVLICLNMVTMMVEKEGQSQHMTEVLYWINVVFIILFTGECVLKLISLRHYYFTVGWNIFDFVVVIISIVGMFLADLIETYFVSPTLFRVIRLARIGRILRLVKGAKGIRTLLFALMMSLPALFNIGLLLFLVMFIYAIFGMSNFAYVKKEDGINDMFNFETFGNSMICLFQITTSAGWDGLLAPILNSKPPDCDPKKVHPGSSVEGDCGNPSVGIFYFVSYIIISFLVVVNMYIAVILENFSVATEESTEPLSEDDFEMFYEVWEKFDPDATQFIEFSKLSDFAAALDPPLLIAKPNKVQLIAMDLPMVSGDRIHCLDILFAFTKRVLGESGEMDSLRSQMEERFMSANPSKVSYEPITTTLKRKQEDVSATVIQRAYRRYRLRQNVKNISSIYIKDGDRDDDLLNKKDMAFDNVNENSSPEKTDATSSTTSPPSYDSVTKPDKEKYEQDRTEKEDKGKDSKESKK

[4] = molecular target: T1, Sodium channel protein type 9 subunit alpha; assay: Inhibition of human Nav1.7 expressed in HEK293 cells at 5 uM incubated for 3 to 5 mins at -125 mV holding potential by electrophysiology assay relative to control; type: cell-based
[5] = molecular target: Sodium channel protein type 5 subunit alpha (Homo sapiens, UniProt Q14524); assay: Inhibition of human Nav1.5 expressed in HEK293 cells incubated for 3 to 5 mins at -50 mV holding potential by electrophysiology assay; type: cell-based
Sodium channel protein type 5 subunit alpha, sequence (Q14524 whole entry): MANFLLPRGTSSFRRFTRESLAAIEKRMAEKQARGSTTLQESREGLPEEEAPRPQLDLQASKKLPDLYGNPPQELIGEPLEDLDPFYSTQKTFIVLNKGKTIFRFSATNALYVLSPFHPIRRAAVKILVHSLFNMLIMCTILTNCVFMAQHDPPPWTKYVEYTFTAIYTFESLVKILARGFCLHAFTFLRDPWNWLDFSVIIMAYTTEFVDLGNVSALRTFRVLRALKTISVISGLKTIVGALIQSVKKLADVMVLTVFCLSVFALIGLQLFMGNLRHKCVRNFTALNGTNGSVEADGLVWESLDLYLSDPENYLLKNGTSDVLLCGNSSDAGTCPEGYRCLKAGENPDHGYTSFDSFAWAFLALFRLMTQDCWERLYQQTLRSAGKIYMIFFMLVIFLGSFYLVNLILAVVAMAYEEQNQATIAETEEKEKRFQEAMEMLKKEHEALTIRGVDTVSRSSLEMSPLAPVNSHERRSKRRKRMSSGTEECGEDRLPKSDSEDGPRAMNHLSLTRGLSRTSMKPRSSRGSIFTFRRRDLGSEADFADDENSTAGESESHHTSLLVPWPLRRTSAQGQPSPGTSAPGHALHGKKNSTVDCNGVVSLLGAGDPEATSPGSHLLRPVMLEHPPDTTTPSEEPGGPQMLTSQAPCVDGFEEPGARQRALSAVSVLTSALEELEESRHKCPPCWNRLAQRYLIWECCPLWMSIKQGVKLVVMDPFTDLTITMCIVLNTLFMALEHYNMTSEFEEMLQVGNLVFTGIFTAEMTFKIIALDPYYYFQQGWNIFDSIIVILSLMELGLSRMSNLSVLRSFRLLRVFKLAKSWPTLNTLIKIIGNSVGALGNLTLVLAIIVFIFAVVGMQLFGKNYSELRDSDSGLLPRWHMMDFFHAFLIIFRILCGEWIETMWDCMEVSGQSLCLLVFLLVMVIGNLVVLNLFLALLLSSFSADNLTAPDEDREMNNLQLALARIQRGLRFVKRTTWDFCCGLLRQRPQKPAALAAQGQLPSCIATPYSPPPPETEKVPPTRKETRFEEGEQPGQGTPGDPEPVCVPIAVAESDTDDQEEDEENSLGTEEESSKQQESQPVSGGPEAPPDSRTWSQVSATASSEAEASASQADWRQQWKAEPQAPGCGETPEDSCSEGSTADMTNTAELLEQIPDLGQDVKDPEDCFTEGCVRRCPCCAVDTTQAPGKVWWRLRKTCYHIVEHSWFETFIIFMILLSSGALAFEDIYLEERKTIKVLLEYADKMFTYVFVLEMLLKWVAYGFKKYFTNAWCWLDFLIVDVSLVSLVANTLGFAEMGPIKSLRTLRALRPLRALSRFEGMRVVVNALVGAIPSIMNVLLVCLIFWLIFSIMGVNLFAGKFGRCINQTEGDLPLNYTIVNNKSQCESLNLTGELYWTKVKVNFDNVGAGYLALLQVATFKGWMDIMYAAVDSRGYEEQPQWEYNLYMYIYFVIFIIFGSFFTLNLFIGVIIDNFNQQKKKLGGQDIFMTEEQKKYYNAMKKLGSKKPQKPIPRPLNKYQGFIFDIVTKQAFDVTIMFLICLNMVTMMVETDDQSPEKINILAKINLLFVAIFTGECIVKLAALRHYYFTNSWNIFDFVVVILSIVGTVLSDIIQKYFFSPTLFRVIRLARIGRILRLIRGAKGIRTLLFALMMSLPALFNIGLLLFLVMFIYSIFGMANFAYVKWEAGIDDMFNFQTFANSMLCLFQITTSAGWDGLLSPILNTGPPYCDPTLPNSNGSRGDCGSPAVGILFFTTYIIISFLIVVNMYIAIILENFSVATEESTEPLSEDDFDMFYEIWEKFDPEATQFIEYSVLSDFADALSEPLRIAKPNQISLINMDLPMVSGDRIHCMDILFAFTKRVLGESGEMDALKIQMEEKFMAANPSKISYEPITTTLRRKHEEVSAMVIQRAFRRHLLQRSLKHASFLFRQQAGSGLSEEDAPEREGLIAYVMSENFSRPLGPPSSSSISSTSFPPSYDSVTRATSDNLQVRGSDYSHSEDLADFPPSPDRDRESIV

[6] = molecular target: Voltage-gated inwardly rectifying potassium channel KCNH2 (Homo sapiens, UniProt Q12809)
Voltage-gated inwardly rectifying potassium channel KCNH2, sequence (Q12809 whole entry): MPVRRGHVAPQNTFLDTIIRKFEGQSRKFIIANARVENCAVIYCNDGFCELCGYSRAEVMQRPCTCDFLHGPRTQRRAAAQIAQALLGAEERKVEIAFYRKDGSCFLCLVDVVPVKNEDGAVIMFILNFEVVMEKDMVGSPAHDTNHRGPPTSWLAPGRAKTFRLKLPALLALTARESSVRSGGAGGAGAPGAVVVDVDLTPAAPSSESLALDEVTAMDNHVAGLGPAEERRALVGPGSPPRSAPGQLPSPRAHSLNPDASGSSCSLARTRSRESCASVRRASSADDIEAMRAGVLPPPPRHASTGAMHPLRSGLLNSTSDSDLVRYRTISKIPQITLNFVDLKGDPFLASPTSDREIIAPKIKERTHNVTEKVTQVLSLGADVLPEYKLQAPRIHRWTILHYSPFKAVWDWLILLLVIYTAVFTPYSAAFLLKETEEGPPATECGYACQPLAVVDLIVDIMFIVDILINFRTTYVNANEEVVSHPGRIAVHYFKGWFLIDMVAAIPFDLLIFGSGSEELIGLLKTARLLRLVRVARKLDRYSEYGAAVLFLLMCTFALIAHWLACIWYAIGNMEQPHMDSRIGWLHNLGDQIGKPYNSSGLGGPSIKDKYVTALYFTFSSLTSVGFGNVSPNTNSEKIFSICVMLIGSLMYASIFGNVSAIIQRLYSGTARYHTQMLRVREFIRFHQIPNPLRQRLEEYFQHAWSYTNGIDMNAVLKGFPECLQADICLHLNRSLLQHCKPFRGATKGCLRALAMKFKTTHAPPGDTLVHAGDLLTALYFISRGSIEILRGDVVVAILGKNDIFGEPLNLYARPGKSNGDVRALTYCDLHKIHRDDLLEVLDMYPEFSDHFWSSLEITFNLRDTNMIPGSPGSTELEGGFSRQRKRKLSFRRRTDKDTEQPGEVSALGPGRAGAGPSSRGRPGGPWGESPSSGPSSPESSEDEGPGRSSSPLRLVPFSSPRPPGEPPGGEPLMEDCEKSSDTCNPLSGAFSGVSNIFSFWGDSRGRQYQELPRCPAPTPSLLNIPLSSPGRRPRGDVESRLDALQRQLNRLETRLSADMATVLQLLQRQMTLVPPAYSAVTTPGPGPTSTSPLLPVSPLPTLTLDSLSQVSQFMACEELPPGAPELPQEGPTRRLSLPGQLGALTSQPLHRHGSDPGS

[7] = Clearance in Harlan rat at 1 mg/kg, iv by LC-MS/MS analysis; type: ADME, organism-based; conditions: in vivo
Summary of the method: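 Male fed rats. The IV dose was given in 100% DMSO. The oral dose was given in 1% Tween 80, 2% HPMC, 97% water/NaOH (pH 8.5).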

[8] = Protein binding in rat plasma at 5 uM after 45 mins by LC-MS/MS analysis; type: ADME, cell-free; conditions: read-out: PPB
Homo sapiens = species: Homo sapiens; assay: Selectivity ratio of IC50 for human Nav1.5 expressed in HEK293 cells to human Nav1.7 expressed in HEK293 cells; type: cell-based
Summary of the method: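 IC50s come from PatchXpress automated electrophysiology, and the ratio divides the hNav1.5 IC50 by the hNav1.7 IC50. For hNav1.7, cells were held at a voltage giving 20-50% channel inactivation. For hNav1.5, cells were held at -50 mV on the same platform.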

Compound | microsomal CLint at 1 µM (in vitro [1]) [µL/min/mg] | microsomal CLint at 1 µM (in vitro [2]) [µL/min/mg] | IC50 [3] [nM] | inhibition [4] [%] | IC50 [5] [nM] | also measured
COc1cc(C(=O)NS(C)(=O)=O)ccc1-c1cnc(Sc2cccc(C)c2)c(Cl)c1 | 199 | < 14 | 160 | – | – | –
CS(=O)(=O)NC(=O)C(=O)c1cc(-c2ccc(Cl)c(Cl)c2)on1 | – | – | – | < 5 | – | –
CC(C)COc1ncc(-c2ccc(C(=O)NS(C)(=O)=O)cc2C(F)(F)F)cc1Cl | > 399 | < 14 | 270 | – | 3100 | –
CS(=O)(=O)NC(=O)c1cscc1SCc1ccc(Cl)c(Cl)c1 | – | – | – | < 5 | – | –
COc1cc(C(=O)NS(C)(=O)=O)ccc1-c1cnc(Oc2cc(F)ccc2F)c(Cl)c1 | < 14 | 33 | – | – | 23700 | –
O=S(=O)(Nc1ncns1)c1ccc2c(-c3ccc(C(F)(F)F)c(Cl)c3)nccc2c1 | – | – | 590 | – | 27000 | Ki [6]: 2000 nM
CC(C)COc1ncc(-c2ccc(C(=O)NS(C)(=O)=O)cc2C(=O)N(C)C)cc1Cl | 19 | < 14 | > 42000 | – | – | –
CS(=O)(=O)NC(=O)c1cc(-c2ccc(Cl)c(Cl)c2)on1 | – | – | – | < 5 | – | –
CC(C)COc1ncc(-c2ccc(C(=O)NS(C)(=O)=O)cc2OC(F)(F)F)cc1Cl | > 399 | < 14 | 140 | – | 3700 | –
COc1cc(C(=O)NS(C)(=O)=O)ccc1-c1cnc(Oc2cc(Cl)cc(Cl)c2)c(C#N)c1 | 39 | 15 | – | – | 16100 | clearance [7]: 30 mL/min/kg; fraction unbound at 0.75 h, 5 µM [8]: < 0.001
CC(C)COc1ncc(-c2ncc(C(=O)NS(C)(=O)=O)cc2F)cc1Cl | 18 | 18 | 10600 | – | – | –
CS(=O)(=O)NC(=O)c1ccc(=O)n(Cc2ccc(Cl)c(Cl)c2)c1 | – | – | – | < 5 | – | –
COc1cc(C(=O)NS(C)(=O)=O)ccc1-c1cnc(N2CCC[C@H]2C(C)C)c(Cl)c1 | 385 | 40 | – | – | 2500 | –
COc1cc(C(=O)NS(C)(=O)=O)c(F)cc1-c1cnc(OCC2(C)CC2)c(Cl)c1 | 110 | < 14 | 62 | – | – | –
Cc1nn(-c2ccc(Cl)c(Cl)c2)c(C)c1C(=O)NS(C)(=O)=O | – | – | – | < 5 | – | –
CS(=O)(=O)NC(=O)CSCc1ccc(Cl)c(Cl)c1 | – | – | – | < 5 | – | –
CS(=O)(=O)NC(=O)c1ccc2c(Oc3ccc(Cl)c(C(F)(F)F)c3)nccc2c1 | – | – | 280 | – | 14400 | Ratio IC50 (Homo sapiens): > 40; Ki [6]: > 30000 nM
CS(=O)(=O)NC(=O)c1ccc(-c2ccc(Cl)c(Cl)c2)cc1 | – | – | 10700 | – | > 42000 | Ki [6]: > 30000 nM
COc1cc(C(=O)NS(C)(=O)=O)c(F)cc1-c1cnc(OC2CCC2)c(Cl)c1 | – | – | 110 | – | – | –
CS(=O)(=O)NC(=O)C1CCN(C(=O)c2ccc(Cl)c(Cl)c2)C1 (configuration not stated) | – | – | – | < 5 | – | –
COc1cc(C(=O)NS(C)(=O)=O)ccc1-c1cnc(Oc2cc(Cl)cc(Cl)c2)c(Cl)c1 | < 14 | < 14 | 36 | – | 6000 | clearance [7]: 9.33 to 12.2 mL/min/kg; fraction unbound at 0.75 h, 5 µM [8]: < 0.001
CC(C)COc1ncc(Oc2nccc3cc(C(=O)NS(C)(=O)=O)ccc23)cc1Cl | – | – | 200 | – | – | –
CS(=O)(=O)NC(=O)Cc1ccc(NS(=O)(=O)c2ccc(Cl)c(Cl)c2)cc1 | – | – | – | < 5 | – | –
CC(C)COc1ncc(-c2ccc(C(=O)NS(C)(=O)=O)cc2)cc1Cl | 14 | < 14 | 1190 | – | – | –
CS(=O)(=O)NC(=O)c1ccc2nc(-c3ccc(Cl)c(Cl)c3)cn2c1 | – | – | – | < 5 | – | –
COc1cc(C(=O)NS(C)(=O)=O)ccc1-c1cnc(OCc2ccc(Cl)cc2)c(Cl)c1 | < 14 | < 14 | 109 | – | 21000 | –
CC(C)COc1ncc(-c2ccc(C(=O)NS(C)(=O)=O)c(Cl)c2)cc1Cl | 26 | < 14 | > 42000 | – | – | –
COc1cc(C(=O)NS(C)(=O)=O)ccc1-c1cnc(OCC(C)C)c(Cl)c1 | 44 | 32 | 350 | – | > 30000 | –
